Assay results from different studies.
Target: Serine/threonine-protein kinase 32C (STK32C, Homo sapiens, UniProt Q86UX6)

CO[C@@H]1[C@H](N(C)C(=O)c2ccccc2)C[C@H]2O[C@]1(C)n1c3ccccc3c3c4c(c5c6ccccc6n2c5c31)C(=O)NC4  inhibition (enzyme activity, inhibitor; 1 µM): 0%
C[C@H]1CC[C@H](n2c3cnccc3c3cnc(Nc4ccc5c(n4)CCN(C(=O)CO)C5)nc32)CC1  remaining signal (cell-free assay; 1 µM): 100%
COc1ccc2oc(-c3ccc4nc(N)oc4c3)c/c(=N\c3ccccc3NC(=O)CCN)c2c1  remaining binding (binding; 1 µM): 100%
Cc1ccc(NC(=O)c2ccnc(C(F)(F)F)c2)cc1-c1cc(OCCO)nc(N2CCOCC2)c1  remaining binding (binding; 1 µM): 100%
N#Cc1ccc(NC(=O)Nc2ccccc2)cc1  remaining binding (cell-free assay, competition with immobilised ligand; 25 µM): 77%
Cc1cc(O)c(-c2ccc([C@@H](C)CN(C)C)cc2)c2c1[nH]c(=O)c1sccc12  inhibition (enzyme activity, inhibitor; 0.1 µM, lysate): -1.49%
CC(C)S(=O)(=O)c1ccc2nccc(Nc3ccc4sc(C5CCCC5)nc4c3)c2c1  activity vs control (enzyme activity, inhibitor; 1 µM): 102%
C#Cc1cnc(Nc2ccnc(CO)c2)nc1Nc1ccccc1S(C)(=O)=NC#N (stereo not shown)  remaining signal (cell-free assay; 1 µM): 100%
C=CC(=O)N1CCC[C@@H](n2nc(-c3ccc(Oc4ccccc4)cc3)c3c(N)ncnc32)C1  inhibition (enzyme activity, inhibitor; 1 µM): 14%
CCCCC(=O)Nc1ccc(-c2ccc3ncn(CCC)c(=O)c3c2)cn1  remaining binding (binding, competition with immobilised ligand; 0.5 µM): 92%
